From ChEMBL document CHEMBL1212781, “VIM-19, a metallo-beta-lactamase with increased carbapenemase activity from Escherichia coli and Klebsiella pneumoniae” (2010)
In brackets after ≈: the same amount, converted by molar mass.

Tests used:
[1] = test system: Escherichia coli; experiment: Antimicrobial activity in Escherichia coli DIH-1 expressing beta-lactamase VIM-19 by Etest; type: functional
Outline: (§1)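 MICs read by Etest on Mueller-Hinton agar incubated at 37°C. Susceptibility was categorized according to CLSI guidelines. Transconjugants were obtained in E. coli J53 by liquid mating at 37°C, with selection on agar containing amoxicillin (50 μg/ml) and azide (100 μg/ml).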

[2] = test system: Klebsiella pneumoniae; experiment: Antimicrobial activity in Klebsiella pneumoniae DIH-2 clinical isolate expressing beta-lactamase VIM-19 by Etest; type: functional
[3] = test system: Escherichia coli; experiment: microbe, parasite or virus in culture; type: functional; conditions: TOP10
[4] = test system: Escherichia coli; experiment: microbe, parasite or virus in culture; type: functional; conditions: TOP10; remark: listed apart in the source
[5] = test system: Escherichia coli; experiment: Antimicrobial activity in Escherichia coli J53 transconjugate with Escherichia coli DIH-1 expressing natural plasmid containing beta-lactamase VIM-19; type: functional
Outline: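 Transconjugants came from liquid mating-out at 37°C with azide-resistant E. coli J53 as recipient, selected on agar with amoxicillin (50 μg/ml) plus azide (100 μg/ml). MICs were then read by Etest on Mueller-Hinton agar at 37°C and interpreted per CLSI.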

[6] = test system: Escherichia coli; experiment: Antimicrobial activity in Escherichia coli TOP10 strain; type: functional
Outline: (§2)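 MICs were determined by Etest on Mueller-Hinton agar plates incubated at 37°C. Susceptibility was interpreted according to CLSI guidelines.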

[7] = test system: Escherichia coli; experiment: Antimicrobial activity in Escherichia coli J53 strain; type: functional; outline: as §2
[8] = test system: Escherichia coli; experiment: microbe, parasite or virus in culture; type: functional; conditions: TOP10; remark: listed apart in the source
[9] = test system: Escherichia coli; experiment: microbe, parasite or virus in culture; type: functional; conditions: TOP10; remark: listed apart in the source
[10] = test system: Escherichia coli; experiment: Antimicrobial activity in Escherichia coli DIH-1 expressing beta-lactamase VIM-19 by Etest in presence of 4 ug/ml Tazobactam; type: functional; outline: as §1
[11] = test system: Klebsiella pneumoniae; experiment: Antimicrobial activity in Klebsiella pneumoniae DIH-2 clinical isolate expressing beta-lactamase VIM-19 by Etest in presence of 4 ug/ml Tazobactam; type: functional; outline: as §1
[12] = test system: Escherichia coli; experiment: Antimicrobial activity in Escherichia coli TOP10 hourbouring recombinant plasmid VIM-19 by Etest in presence of 4 ug/ml Tazobactam; type: functional
Outline: (§3)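 Recombinant plasmids were carried in the TOP10 cloning host. The N215K variant was made by site-directed mutagenesis using pVIM-1 as PCR template. MIC by Etest on Mueller-Hinton agar at 37°C, with CLSI interpretation.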

[13] = test system: Escherichia coli; experiment: Antimicrobial activity in Escherichia coli TOP10 hourbouring recombinant plasmid VIM-4 by Etest in presence of 4 ug/ml Tazobactam; type: functional; outline: as §3
[14] = test system: Escherichia coli; experiment: Antimicrobial activity in Escherichia coli TOP10 strain harbouring recombinant plasmid VIM-1 by Etest in presence of 4 ug/ml Tazobactam; type: functional; outline: as §3
[15] = test system: Escherichia coli; experiment: Antimicrobial activity in Escherichia coli TOP10 harbouring recombinant plasmid VIM-1-N215K by Etest in presence of 4 ug/ml Tazobactam; type: functional; outline: as §3
[16] = test system: Escherichia coli; experiment: Antimicrobial activity in Escherichia coli J53 transconjugate with Escherichia coli DIH-1 expressing natural plasmid containing beta-lactamase VIM-19 in presence of 4 ug/ml Tazobactam; type: functional
Outline: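 Transconjugant came from liquid mating-out at 37°C into azide-resistant J53, selected on agar with amoxicillin (50 μg/ml) plus azide (100 μg/ml). MIC by Etest on Mueller-Hinton agar at 37°C, with CLSI interpretation.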

[17] = test system: Escherichia coli; experiment: Antimicrobial activity in Escherichia coli TOP10 strain in presence of 4 ug/ml Tazobactam; type: functional
Outline: (§4)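 MIC by Etest on Mueller-Hinton agar plates at 37°C, with susceptibility interpreted per CLSI guidelines.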

[18] = test system: Escherichia coli; experiment: Antimicrobial activity in Escherichia coli J53 strain in presence of 4 ug/ml Tazobactam; type: functional; outline: as §4
[19] = test system: CC(C)(O/N=C(\C(=O)N[C@@H]1C(=O)N2C(C(=O)[O-])=C(C[n+]3ccccc3)CS[C@H]12)c1csc(N)n1)C(=O)O; experiment: (§5) Hydrolytic activity of beta-lactamase VIM-1 expressed in Escherichia coli TOP10 by spectrophotometry
[20] = test system: CC1(C)S[C@@H]2[C@H](NC(=O)Cc3ccccc3)C(=O)N2[C@H]1C(=O)O; experiment: as §5
[21] = test system: CCN1CCN(C(=O)N[C@@H](C(=O)N[C@@H]2C(=O)N3[C@@H]2SC(C)(C)[C@@H]3C(=O)O)c2ccccc2)C(=O)C1=O; experiment: as §5
[22] = test system: CO/N=C(\C(=O)N[C@@H]1C(=O)N2C(C(=O)O)=C(COC(C)=O)CS[C@H]12)c1csc(N)n1; experiment: as §5
[23] = test system: CO[C@@]1(NC(=O)Cc2cccs2)C(=O)N2C(C(=O)O)=C(COC(N)=O)CS[C@@H]21; experiment: as §5
[24] = test system: C[C@@H](O)[C@H]1C(=O)N2C(C(=O)O)=C(S[C@@H]3CN[C@H](C(=O)N(C)C)C3)[C@H](C)[C@H]12; experiment: as §5
[25] = test system: CC(C)(O/N=C(\C(=O)N[C@@H]1C(=O)N2C(C(=O)[O-])=C(C[n+]3ccccc3)CS[C@H]12)c1csc(N)n1)C(=O)O; experiment: (§6) Ratio of Kcat to Km for beta-lactamase VIM-1 expressed in Escherichia coli TOP10 by spectrophotometry
[26] = test system: CC1(C)S[C@@H]2[C@H](NC(=O)Cc3ccccc3)C(=O)N2[C@H]1C(=O)O; experiment: as §6
[27] = test system: CCN1CCN(C(=O)N[C@@H](C(=O)N[C@@H]2C(=O)N3[C@@H]2SC(C)(C)[C@@H]3C(=O)O)c2ccccc2)C(=O)C1=O; experiment: as §6
[28] = test system: CO/N=C(\C(=O)N[C@@H]1C(=O)N2C(C(=O)O)=C(COC(C)=O)CS[C@H]12)c1csc(N)n1; experiment: as §6
[29] = test system: CO[C@@]1(NC(=O)Cc2cccs2)C(=O)N2C(C(=O)O)=C(COC(N)=O)CS[C@@H]21; experiment: as §6
[30] = test system: C[C@@H](O)[C@H]1C(=O)N2C(C(=O)O)=C(S[C@@H]3CN[C@H](C(=O)N(C)C)C3)[C@H](C)[C@H]12; experiment: as §6

| Compound | MIC [1] | MIC [2] | MIC [3] | MIC [4] | MIC [5] | MIC [6] | MIC [7] | MIC [8] | MIC [9] | further results |
| --- | --- | --- | --- | --- | --- | --- | --- | --- | --- | --- |
| CC1(C)S[C@@H]2[C@H](NC(=O)[C@H](C(=O)O)c3ccsc3)C(=O)N2[C@H]1C(=O)O [TICARCILLIN] | > 512 µg/mL | > 512 µg/mL | > 512 µg/mL | > 512 µg/mL | > 512 µg/mL | 4 µg/mL (≈ 10.4 µM) | 4 µg/mL (≈ 10.4 µM) |  |  |  |
| CCN1CCN(C(=O)N[C@@H](C(=O)N[C@@H]2C(=O)N3[C@@H]2SC(C)(C)[C@@H]3C(=O)O)c2ccccc2)C(=O)C1=O [PIPERACILLIN] | > 512 µg/mL | > 512 µg/mL | 256 µg/mL (≈ 495 µM) | 256 µg/mL (≈ 495 µM) | 256 µg/mL (≈ 495 µM) | 1 µg/mL (≈ 1.93 µM) | 1 µg/mL (≈ 1.93 µM) | 256 µg/mL (≈ 495 µM) | 256 µg/mL (≈ 495 µM) | MIC [10]: > 512 µg/mL; MIC [11]: > 512 µg/mL; MIC [12]: 256 µg/mL; MIC [13]: 256 µg/mL; MIC [14]: 256 µg/mL; MIC [15]: 256 µg/mL; MIC [16]: 256 µg/mL; MIC [17]: 1 µg/mL; MIC [18]: 1 µg/mL |
| BlaVIM-1 (Escherichia coli) (from UniProt Q8GDC1) |  |  |  |  |  |  |  |  |  | Km [19]: 800 µM; kcat [19]: 60 s⁻¹; Km [20]: 850 µM; Km [21]: 3500 µM; Km [22]: 250 µM; Km [23]: 130 µM; Km [24]: 50 µM; kcat/Km [25]: 100000 M⁻¹ s⁻¹; kcat/Km [26]: 50000 M⁻¹ s⁻¹; kcat/Km [27]: 500000 M⁻¹ s⁻¹; kcat/Km [28]: 700000 M⁻¹ s⁻¹; kcat/Km [29]: 200000 M⁻¹ s⁻¹; kcat/Km [30]: 300000 M⁻¹ s⁻¹ |
| CO/N=C(\C(=O)N[C@@H]1C(=O)N2C(C(=O)O)=C(COC(C)=O)CS[C@H]12)c1csc(N)n1 [CEFOTAXIME] | > 512 µg/mL | > 512 µg/mL | 64 µg/mL (≈ 141 µM) | 64 µg/mL (≈ 141 µM) | 64 µg/mL (≈ 141 µM) | 0.12 µg/mL (≈ 0.263 µM) | 0.12 µg/mL (≈ 0.263 µM) | 32 µg/mL (≈ 70.3 µM) | 64 µg/mL (≈ 141 µM) |  |
| CO/N=C(\C(=O)N[C@@H]1C(=O)N2C(C(=O)O)=C(COC(N)=O)CS[C@H]12)c1ccco1 [CEFUROXIME] | > 512 µg/mL | > 512 µg/mL | > 512 µg/mL | > 512 µg/mL | > 512 µg/mL | 2 µg/mL (≈ 4.71 µM) | 4 µg/mL (≈ 9.43 µM) |  |  |  |
| CC(C)(O/N=C(\C(=O)N[C@@H]1C(=O)N2C(C(=O)[O-])=C(C[n+]3ccccc3)CS[C@H]12)c1csc(N)n1)C(=O)O [CEFTAZIDIME] | > 512 µg/mL | 128 µg/mL (≈ 234 µM) | 32 µg/mL (≈ 58.5 µM) | 32 µg/mL (≈ 58.5 µM) | 32 µg/mL (≈ 58.5 µM) | 0.06 µg/mL (≈ 0.11 µM) | 0.06 µg/mL (≈ 0.11 µM) | 512 µg/mL (≈ 937 µM) | 512 µg/mL (≈ 937 µM) |  |
| C[C@@H](O)[C@H]1C(=O)N2C(C(=O)O)=C(SCCNC=N)C[C@H]12 [IMIPENEM ANHYDROUS] |  | 8 µg/mL (≈ 26.7 µM) |  |  | 4 µg/mL (≈ 13.4 µM) |  |  |  |  |  |
